MrgX1 ag: human MrgX1 receptor agonism, primary screen | Q96LB2 | MrgX1-HEK293 cells, Fluo-4 calcium fluorescence, agonist mode; active compounds read high | B-score at 10 µM | hit rate 0.44% among 310,000 | AID 588627;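 active = calcium response B-score plate-corrected fluorescence ratio at least 3 library SD, with starting fluorescence B-score inside 5 SD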
Target sequence (Q96LB2 whole entry, looked up): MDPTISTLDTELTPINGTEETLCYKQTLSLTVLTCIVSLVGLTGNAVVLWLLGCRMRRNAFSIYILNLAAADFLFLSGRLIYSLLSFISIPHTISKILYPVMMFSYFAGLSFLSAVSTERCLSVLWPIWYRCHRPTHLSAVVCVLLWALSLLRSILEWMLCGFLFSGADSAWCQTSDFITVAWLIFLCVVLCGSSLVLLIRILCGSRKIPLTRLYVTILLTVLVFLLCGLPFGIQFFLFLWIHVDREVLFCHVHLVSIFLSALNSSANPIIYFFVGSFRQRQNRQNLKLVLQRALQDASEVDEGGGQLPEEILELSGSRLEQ
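Test system: HEK293 cells stably expressing human MrgX1 receptor; amount: 15,000 cells per well; doses: compound delivered in addition one of three; times: overnight plating before 1 h dye loading; detection: Fluo-4 NW calcium-flux fluorescence, kinetic read; read-out basis: B-scored fluorescence response ratio; controls: positive and negative controls per plate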
MrgX1 PAM: human MrgX1 positive allosteric modulation, primary screen; Q96LB2; MrgX1-HEK293, Fluo-4 calcium flux, FDSS; active compounds read high; B-score at 10 µM; hit rate 0.63% among 310,000;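 active = plate-corrected calcium response at least 3 library SD above typical, normal starting fluorescence, not activating the receptor alone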;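 also: compound read alongside a low EC10 to EC30 dose of BAM8-22 agonist; peak minus trough fluorescence over baseline measured at the second addition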
RGS4 act: RGS4 potentiation or activation; B-score at 10 µM; HEK293 M3R/inducible RGS4, carbachol calcium flux Fluo4; active compounds read low; hit rate 0.92% among 310,000;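 active = B-score of the integrated calcium signal more than 4 SD below the library mean, with starting fluorescence not abnormally high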;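 also: negative B-score means reduced calcium response which marks RGS4 activation or potentiation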
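Material: Inducible-RGS4 HEK293 cells carrying M3 receptor; also added: carbachol at ECmax as muscarinic agonist stimulus; incubation: compound preincubation 20 min at room temperature before agonist; signal: Fluo4-AM (2 µM) calcium-flux fluorescence, kinetic read; measure: integrated calcium ratio converted to B score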
RGS4 block: human RGS4 inhibition; B-score at 10 µM; HEK293 M3R/RGS4 inducible, Fluo-4 calcium flux; active compounds read high; triggered by carbachol at its EC20; hit rate 0.45% among 310,000; P49798;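 active = B-score, a plate-corrected calcium signal, over three deviations above library mean, with baseline fluorescence within five deviations of library mean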;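 also: RGS4 expression induced by doxycycline in cells with stable M3 receptor; B-score is computed from the integrated fluorescence ratio over baseline after carbachol; higher B-score means a larger calcium signal and so more RGS4 inhibition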
Target sequence (P49798 whole entry, looked up): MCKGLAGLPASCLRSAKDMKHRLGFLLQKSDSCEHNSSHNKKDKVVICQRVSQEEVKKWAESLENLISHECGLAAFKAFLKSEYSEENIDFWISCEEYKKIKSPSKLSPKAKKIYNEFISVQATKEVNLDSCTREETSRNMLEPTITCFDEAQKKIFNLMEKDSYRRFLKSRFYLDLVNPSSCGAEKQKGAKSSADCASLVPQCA
MrgX1 antagonist: blocks BAM8-22 activation of human MrgX1 receptor | B-score at 10 µM | MRGX1-HEK293 calcium flux, Fluo-4, BAM8-22 antagonism; active compounds read low | Q96LB2 | hit rate 1.3% among 310,000;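 active = calcium-response B-score plate-corrected more than 3 library SD below zero, starting fluorescence within 5 deviations, no agonist response on first addition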;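 also: peak minus trough fluorescence over baseline after final BAM8-22 challenge near maximal dose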
MrgX1 ant reconf: confirmation of human MrgX1 receptor antagonists | shares compounds with MrgX1 antagonist | MrgX1-HEK293, BAM8-22 calcium flux, Fluo-4; active compounds read low | remaining BAM8-22 calcium response % of control (active compounds read low), % at 10 µM | hit rate 19% among 2,300 | AID 602420;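 active = remaining agonist calcium response no higher than 100% minus 3 SD of agonist-only control wells, with starting fluorescence near control levels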;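 also: agonist BAM8-22 given at a near maximal EC90 to ECmax level; peak minus minimum fluorescence divided by baseline after agonist addition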
HEK293 Ca flux: activity in parental HEK293 cells lacking MrgX1. shares compounds with MrgX1 antagonist. Fluo-4 calcium fluorescence, FDSS. fluorescence ratio F(max-min)/F0 at 10 µM. hit rate 2% among 4,000. AID 624111;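 active = duplicate-averaged calcium fluorescence ratio at least three times the standard deviation of buffer wells, a nonspecific response in parental cells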
HEK293 Ca counter: activity in parental HEK293 cells without MrgX1 | shares compounds with MrgX1 antagonist | parental HEK293 calcium flux, Fluo-4 fluorescence ratio; active compounds read high | fluorescence ratio F(max-min)/F0 at 10 µM | hit rate 0.4% among 4,000 | AID 624114;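 active = calcium fluorescence ratio, averaged over duplicates, at least 3 SD of the buffer-well ratio, meaning a nonspecific response in receptor-free cells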;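 also: untransfected parental HEK293 lacking MrgX1 used as counterscreen for MrgX1 allosteric activators; fluorescence change taken during the second addition on a kinetic imager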
HEK293 Ca cntr2: activity in parental HEK293 cells lacking MrgX1 receptor. shares compounds with MrgX1 antagonist. Fluo-4 calcium fluorescence (FDSS); active compounds read high. fluorescence ratio F(max-min)/F0 at 10 µM. hit rate 8.7% among 4,000;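 active = calcium fluorescence ratio at least three times the spread of buffer wells, meaning a non-specific response in parental cells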
* hit, by the source's call; i = inactive; · = no result shown. Most compounds without a hit are left out; they make up all but 3.5% or so of the library.

SMILES	MrgX1 ag	MrgX1 PAM	RGS4 act	RGS4 block	MrgX1 antagonist	MrgX1 ant reconf	HEK293 Ca flux	HEK293 Ca counter	HEK293 Ca cntr2
Cc1nc(N)sc1C(=O)N1N=N1	i	i	i	i	i	·	·	·	·
C=CCC(=O)NC1CC(C)(C)Cc2c1cnn2-c1ccccc1C (stereo unspecified)	i	i	i	i	i	·	·	·	·
COc1ccc2[nH]cc(C=O)c2c1	i	i	i	i	i	·	·	·	·
CNCc1ccccc1OCC(=O)Nc1ccccc1	i	i	i	i	-4.6*	i	i	i	i
Cc1cccc(NS(=O)(=O)c2ccc(C(=O)NCC(c3ccccc3)N(C)C)cc2)c1C (stereo unspecified)	i	i	i	i	-5.2*	85%*	i	i	i
CC(C)CCn1c(N2CCCC2)nc2c1c(=O)n(C)c(=O)n2C	i	i	i	i	i	·	·	·	·
C#CCOCCOCCOCCNc1nc(N2CCN(C(=O)C([C@@H](C)CC)n3cc(C(N)Cc4ccc(O)cc4)nn3)CC2)nc(N2CCN(C(=O)[C@H](CCC(=O)O)n3cc(C(N)CO)nn3)CC2)n1 (stereo partly specified)	i	i	i	i	i	·	·	·	·
CCC1CCCCN1C(=O)N[C@@H](Cc1ccccc1)C(=O)O (stereo partly specified)	i	i	i	i	-5*	i	i	i	i
Cc1cccc(NC(=O)CC(=O)Nc2cccc(C)c2)c1	i	i	i	i	i	·	·	·	·
CCCOC(=O)C1=C(C)OC23OC(N)=C(C#N)C12C(=O)c1ccccc13 (stereo unspecified)	i	i	i	i	i	·	·	·	·
CC(=C\C(=O)O)/C(=C\c1cccc2ccccc12)C(=O)O	i	i	i	i	i	·	·	·	·
C=CCOc1c(Br)cc(CNn2nnnc2N)cc1OCC	i	i	i	i	-4.8*	i	i	i	i
CCN(CC)c1ccc(N=Cc2ccc(N(CC)CC)cc2O)cc1	i	i	i	i	-8.2*	i	0.24*	i	46*
O=C1C2CC=CCC2C(=O)N1Cc1nnc(-c2ccccc2Br)o1 (stereo unspecified)	i	i	i	i	i	·	·	·	·
Cc1cccc2cc3c(N)c(C(=O)N4CCOCC4)sc3nc12	i	i	i	i	-5.1*	i	i	i	48*
COc1ccc(CCNC(=O)CN2C(=O)C3(OCCCO3)c3ccccc32)cc1OC	i	i	i	i	-5.4*	84%*	i	i	i
CCc1nc2ccc(C(=O)NCc3ccccc3)cc2nc1CC	i	i	i	i	-8.3*	i	i	i	i
CN(C)C(CNC(=O)CCc1nc2sc3c(c2c(=O)[nH]1)CCCC3)c1ccccc1 (stereo unspecified)	i	i	i	i	-6.5*	i	i	i	i
COc1cc(OC)cc(C(=O)OCCCOC(=O)c2cc(OC)cc(OC)c2)c1	i	i	i	i	i	·	·	·	·
CCOC(=O)c1nn(-c2sc(C(=O)OC)c(C)c2C(=O)OC)cc1O	i	i	i	i	-6.8*	62%*	i	i	i
CC1(C)C2CCC(C2)C1(C)NC(=O)CN1CCOCC1 (stereo unspecified)	i	i	·	·	-10*	i	i	i	i
COC(=O)C1CSc2[nH]c(=O)sc2C1c1ccccc1 (stereo unspecified)	i	i	i	i	-5.7*	i	i	i	i
O=C(COC(=O)c1cc(-c2cccs2)nn1-c1ccccc1)Nc1ccc(Cl)c([N+](=O)[O-])c1	i	i	i	i	i	·	·	·	·

High-throughput results: PubChem, Johns Hopkins Ion Channel Center
